A selection: hits, their analogues and other compounds. The true share with any hit is near 2.4%.
Rin1-Abl PPI inh: inhibitors of human Rin1-Abl protein interaction | TR-FRET Rin1/Abl binding, biochemical | inhibition, % at 7.35 µM | P00519+Q13671 | 360,000 compounds, 0.4% hits; in the data active = inhibition above about 5%, passing the limit was not always enough
CSN inh: inhibitors of human CSN-mediated cullin deneddylation; AID 651999; Purified CSN, SCF-Nedd8-OG deneddylation, fluorescence polarization; inhibition, % at 12.5 µM; 360,000 compounds, 0.38% hits;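 active = pattern-corrected inhibition above about 35%, with an unprinted fluorescence ratio check between 0.5 and 1.5, limit read from the data, passing the limit was not always enough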;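 also: 0% = enzyme with substrate and 100% = substrate without enzyme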
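Assay system: HEK293T-derived human Csn5 enzyme; quantity: 0.24 nM enzyme; medium: Tris/NaCl/DTT buffer, pH 7.5; also added: substrate SCFSkp2-Nedd8OG, 10 nM; doses: 12.5 µM compound; schedule: 90 min reaction at room temperature; signal: FP; read-out: % inhibition of substrate cleavage by Csn5; benchmarks: substrate-only high control, full reaction low control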
Neddylation inh: inhibitors of human cullin neddylation | 360,000 compounds, 0.58% hits | inhibition, % at 25 µM | TR-FRET cullin neddylation, biochemical | P61081+Q13564; in the data active = inhibition above about 36%
TPT1 inh: C. albicans TPT1 enzyme inhibition; inhibition, % at 5 µM; 300,000 compounds, 0.81% hits; recombinant caTPT1, FP RNA substrate dephosphorylation; AID 1962;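 active = inhibition above the mean of all tested compounds plus 3 SD, set per screening campaign, cut at about 24% in these data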;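 also: plate controls were DMSO alone for no effect and ferristatin control at 100 nM for full effect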
HNF4A DNA FP: change in binding of human HNF4 alpha to DNA; P41235; AID 1224865; activity change, % at 10 µM; HNF4a-FITC DNA binding, fluorescence polarization, 1 h; 360,000 compounds, 0.3% hits; in the data active = activity change above about 30%, passing the limit was not always enough
Target sequence (P41235 whole entry, looked up): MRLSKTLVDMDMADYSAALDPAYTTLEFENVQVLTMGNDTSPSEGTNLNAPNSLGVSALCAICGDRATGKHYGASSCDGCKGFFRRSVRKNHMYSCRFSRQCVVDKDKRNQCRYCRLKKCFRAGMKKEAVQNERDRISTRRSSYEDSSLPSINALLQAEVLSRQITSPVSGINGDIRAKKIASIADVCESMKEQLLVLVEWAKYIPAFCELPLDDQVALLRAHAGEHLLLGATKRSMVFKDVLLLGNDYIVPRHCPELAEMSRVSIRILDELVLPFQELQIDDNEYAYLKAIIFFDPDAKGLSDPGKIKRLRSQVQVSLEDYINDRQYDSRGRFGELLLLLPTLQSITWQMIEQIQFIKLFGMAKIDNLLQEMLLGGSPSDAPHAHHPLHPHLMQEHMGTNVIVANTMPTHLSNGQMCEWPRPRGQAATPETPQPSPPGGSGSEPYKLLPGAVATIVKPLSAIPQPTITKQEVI
Rpn11 block: Rpn11 (human) deubiquitinase inhibition; O00487; human 26S proteasome, Ub4-pepOG fluorescence polarization; 20S core pre-blocked with epoxomicin; inhibition, % at 20 µM; 360,000 compounds, 0.59% hits;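 active = inhibition at 20 µM, scaled to each plate's controls, above about 33%, limit read from the data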
* hit, by the source's call; · = no result given; + = active, no number.

SMILES | Rin1-Abl PPI inh | CSN inh | Neddylation inh | TPT1 inh | HNF4A DNA FP | Rpn11 block
CSC1=C(C#N)C(c2ccncc2)C(C(=O)Nc2ccccc2)=C(C)N1 (configuration not stated) | 2.0 | 93.5* | 6.5 | -0.7 | -1.9 | -3.8
CCn1cc(CNC(=O)/C=C/c2cnn(C)c2)c(C)n1 | -3.8 | -1.1 | -1.7 | -1.4 | 45.4* | -1.1
CC(C)CNC(=O)c1cc([N+](=O)[O-])ccc1N1CCCCC1 | -6.2 | 0.4 | -23.4 | 0.7 | 0.4 | 5.7
CC(C)CNC(=O)COC(=O)c1c2c(nc3ccccc13)/C(=C\c1cccs1)CC2 | 0.9 | 9.2 | · | · | 14.5 | 16.7
CC1(C(=O)NS(=O)(=O)c2ccc(F)cc2F)CCN1C(=O)CC1CCCC1 (configuration not stated) | 0.6 | 2.5 | 5.2 | · | -4.4 | -7.7
CC(=O)Nc1ccc(S(=O)(=O)Nc2nc3ccccc3nc2Nc2ccccc2)cc1 | -0.9 | 4.0 | · | -2.1 | 2.0 | -0.2
CCc1c(C)sc(NC(=O)c2cccs2)c1C(=O)OC(C)C | 0.9 | 1.6 | · | 0.2 | -1.3 | 3.6
C=CCOc1ccc(CNC(C)(C)C)cc1OC | -3.8 | -3.6 | -13.4 | -0.8 | 50.9* | 2.3
C(=C\c1cccc2ccccc12)/c1nnc(-c2cccs2)o1 | 0.0 | 1.3 | 47.4* | 0.7 | 0.3 | -3.8
COCCCn1c(=O)/c(=C\c2ccccc2OC(F)F)s/c1=C(/C#N)C(=O)NC(C)C | 3.4 | 36.3* | 6.2 | 3.9 | 21.7 | ·
COP(=O)(OC)c1nc(-c2cccc3ccccc23)oc1NCc1ccccc1 | -1.2 | 84.9* | · | -1.8 | -3.5 | 1.4
COc1cc2c(C)nc3c(c(C)nn3-c3ccccc3)c2cc1OC | -4.3 | 1.4 | -259.0 | -1.7 | -2.8 | -4.0
CN(C)S(=O)(=O)c1ccc(F)c(C(=O)Nc2ccccc2C(=O)NC2CC2)c1 | 2.6 | -1.1 | 8.4 | · | -0.6 | -3.4
O=C(NCCN1CCN(c2ccccc2F)CC1)c1cccn2c(=O)c3ccccc3nc12 | 0.8 | -5.3 | 42.6* | -0.6 | -1.0 | 2.9
CCCC[n+]1ccn(-c2nc3ccccc3nc2[N-]S(=O)(=O)c2ccc(Br)cc2)c1 | -2.2 | 41.3* | -125.0 | 0.4 | -4.3 | 23.8
CCC(C(=O)NC(CC(=O)O)c1ccc(Cl)cc1)c1ccccc1 (configuration not stated) | -1.9 | 1.9 | 0.3 | -0.6 | 2.1 | 14.9
CCOC(=O)C1=C(O)/C(=C/c2ccc(-c3ccccc3C(=O)O)o2)SC1=Nc1ccc(C)cc1 | -0.9 | 50.2* | 17.7 | · | 58.1* | ·
N=C1/C(=C\c2ccc(-c3ccc(C(=O)O)cc3)o2)C(=O)N=C2SC=C(c3ccccc3)N12 | -1.0 | 49.8 | -13.1 | · | -40.2 | +
COc1ccc(N2C(=O)[C@@H]3[C@H](C2=O)[C@H]2c4ccccc4C=CN2[C@@H]3C(=O)Nc2ccccc2)cc1 | -1.5 | -68.1 | 4.4 | 102.3* | 100.9 | ·
O=C(c1ccc(NC(=S)NCc2ccco2)cc1)N1CCOCC1 | 0.4 | -0.6 | 9.1 | 2.0 | -0.5 | 0.1
O=C(NCc1ccccc1)Nc1cccn(Cc2ccccc2Cl)c1=O | 1.9 | -1.4 | 20.3 | 1.3 | 2.6 | -3.2
CC1CCN(c2nc3c(c(=O)n(C)c(=O)n3C)n2CCSc2nc3ccccc3s2)CC1 | -1.6 | 3.0 | -18.9 | -1.0 | 1.8 | -1.0
Cc1ccc(Cc2c(-c3cccc(Cl)c3)nc3ccc(Cl)cn23)cc1 | -1.4 | 38.7* | -28.3 | · | 11.0 | 27.4
COc1cccc(-c2nc3nc(C)cc(C)n3c2Nc2c(C)cccc2C)c1 | · | 31.9 | 31.2 | · | 53.3* | ·
COc1ccc2nc(-c3ccccn3)[nH]c2c1 | -5.2 | -6.2 | 43.3* | -3.1 | -0.7 | -1.5
SMILES | Rin1-Abl PPI inh | CSN inh | Neddylation inh | TPT1 inh | HNF4A DNA FP | Rpn11 block
COc1ccc(C)cc1NC(=O)c1ccccc1NS(=O)(=O)c1cccc2cccnc12 | 0.8 | 3.3 | 6.4 | -1.6 | 2.0 | -2.9
CCN(CC)c1ccc(NC2CC(=O)N(CCc3ccc(OC)cc3)C2=O)cc1 (configuration not stated) | -2.9 | 51.4* | -2.3 | 3.5 | 57.2* | ·
COc1cccc(/C=C2\SC(=S)N(C(Cc3ccccc3)C(=O)O)C2=O)c1 (configuration not stated) | 0.9 | -1.2 | -17.1 | -1.0 | 54.4* | -7.2
CCOc1cc(C#N)c(NC(=O)Cn2nnc3ccccc32)cc1OCC | 4.1 | -3.0 | -7.2 | 2.2 | 34.3* | -1.5
Cc1cc(F)ccc1NS(=O)(=O)c1cccc2nsnc12 | -0.5 | 2.7 | -6.5 | -2.8 | 2.7 | -3.2
COc1ccccc1C1NC=C([N+](=O)[O-])C=C1[N+](=O)[O-] (configuration not stated) | -2.4 | 5.7 | -30.0 | 19.1 | 2.7 | 2.8
CCOC(=O)c1cc(NC(=O)c2ccccc2)c(=O)oc1C(F)(F)F | -2.4 | 13.7 | 5.0 | · | 46.1* | -1.1
CC(=O)c1ccc(-c2ccc(C(=O)N3CCC(C(N)=O)CC3)o2)cc1 | -3.3 | -2.3 | 68.6* | -5.3 | 1.1 | -6.2
Cc1cccc(C)c1NC(=O)NCCSc1snnc1C | 4.1 | 35.5* | -8.1 | -1.4 | -1.7 | 2.9
CCCCOC(=O)Nc1nnc(CCc2ccccc2)s1 | -1.2 | 2.3 | 11.0 | -0.1 | -2.9 | 7.2
CCOC(=O)C1=C(CSc2nc(-c3ccccc3)ccc2C#N)OC(N)=C(C#N)C1c1cccnc1 (configuration not stated) | -1.7 | 31.9 | 25.1 | 16.0 | 32.1 | ·
Cc1noc(C)c1S(=O)(=O)N1CCCCC1c1cc(C(=O)Nc2cccc3c2CCCC3)no1 (configuration not stated) | -3.5 | -1.9 | 3.0 | · | 0.1 | -1.9
Cc1ccc2nc(-c3ccccc3)cn2c1 | -2.4 | -0.1 | 38.7* | -1.6 | 0.9 | 1.1
Cc1cccc(C)c1Nc1c(-c2ccccn2)nc2ccccn12 | -1.9 | 2.7 | 40.6* | -1.4 | 0.7 | 14.2
O=C(NCCc1ccccc1F)C1CCC(=O)N(CCCN2CCCC2=O)C1 (configuration not stated) | 1.9 | 5.6 | -1.9 | -3.2 | -1.0 | 1.0
COc1ccc(N2C(=O)[C@@H]3[C@H](C2=O)[C@H](C(C)=O)N2c4ccccc4C=C[C@@H]32)cc1 | 1.9 | 4.4 | 14.0 | 22.9 | 14.3 | 9.4
CN1/C(=C/C(=O)c2ccc(Cl)cc2)Sc2cc3c(cc21)OCO3 | -4.0 | -9.4 | 16.0 | 18.9 | 44.9* | ·
O=C(NCc1ccccc1C(F)(F)F)C1CC(c2ccc(C(F)(F)F)cc2)=NO1 (configuration not stated) | -1.0 | -6.8 | -15.8 | -1.0 | -0.7 | -1.7

High-throughput results deposited in PubChem BioAssay by several laboratories.
